Active and inactive are the calls of the source. No cut-off for these calls is given here.
How the values were obtained:
[1] = Inhibition of hepatobiliary transporter in Sprague-Dawley rat sandwich-cultured rat hepatocytes assessed as decrease in d8-TCA by measuring biliary excretion index at 1 to 25 uM incubated for 15 mins followed by d8-TCA addition measured after 15 mins by LC-MS/MS analysis; assay type: ADME; conditions: 0.25 h
Outline: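 Sandwich-cultured hepatocytes from male SD rats exposed to compound 15 min in standard HBSS. Cells rinsed and pre-incubated 15 min at 37 ℃ in standard or Ca2+-free HBSS, then incubated 15 min with compound plus 1 µM d8-TCA. Washed with ice-cold PBS; cellular d8-TCA measured by LC-MS/MS. BEI = (A_HBSS – A_Ca-free)/A_HBSS × 100%.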

[2] = molecular target: T1, Free fatty acid receptor 4 (Homo sapiens, UniProt Q5NUL3); assay: Agonist activity at human GPR120 expressed in CHO cells assessed as increase in intracellular Ca2+ flux by Fluo 4-AM dye based assay; assay type: functional, cell-based
T1 sequence (Q5NUL3 whole entry): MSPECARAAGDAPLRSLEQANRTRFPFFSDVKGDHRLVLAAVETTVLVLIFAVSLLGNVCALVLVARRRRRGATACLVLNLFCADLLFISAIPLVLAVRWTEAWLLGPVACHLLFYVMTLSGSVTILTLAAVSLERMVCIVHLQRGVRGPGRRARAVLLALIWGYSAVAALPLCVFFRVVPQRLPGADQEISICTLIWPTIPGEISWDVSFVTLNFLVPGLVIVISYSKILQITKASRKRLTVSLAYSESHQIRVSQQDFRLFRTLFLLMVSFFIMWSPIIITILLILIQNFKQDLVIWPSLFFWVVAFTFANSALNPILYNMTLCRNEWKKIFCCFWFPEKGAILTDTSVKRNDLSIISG
Outline: (§1)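 CHO cells stably expressing hGPR40 or hGPR120, seeded and incubated overnight at 37 ℃, 5% CO2. Loaded 90 min with Fluo 4-AM (3 μM) and probenecid (2.5 mM) in HBSS/0.1% BSA, washed, equilibrated 10 min. Ca2+ read as change in 585/525 ratio before and after compound addition; EC50 and Emax fitted from curves, Emax relative to reference agonist 4; mean ± SD, three independent experiments.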

[3] = molecular target: T2, Peroxisome proliferator-activated receptor gamma (Homo sapiens, UniProt P37231); assay: Agonist activity at PPARgamma (unknown origin) expressed in HEK293T cells by luciferase reporter gene assay; assay type: cell-based
T2 sequence (P37231 whole entry): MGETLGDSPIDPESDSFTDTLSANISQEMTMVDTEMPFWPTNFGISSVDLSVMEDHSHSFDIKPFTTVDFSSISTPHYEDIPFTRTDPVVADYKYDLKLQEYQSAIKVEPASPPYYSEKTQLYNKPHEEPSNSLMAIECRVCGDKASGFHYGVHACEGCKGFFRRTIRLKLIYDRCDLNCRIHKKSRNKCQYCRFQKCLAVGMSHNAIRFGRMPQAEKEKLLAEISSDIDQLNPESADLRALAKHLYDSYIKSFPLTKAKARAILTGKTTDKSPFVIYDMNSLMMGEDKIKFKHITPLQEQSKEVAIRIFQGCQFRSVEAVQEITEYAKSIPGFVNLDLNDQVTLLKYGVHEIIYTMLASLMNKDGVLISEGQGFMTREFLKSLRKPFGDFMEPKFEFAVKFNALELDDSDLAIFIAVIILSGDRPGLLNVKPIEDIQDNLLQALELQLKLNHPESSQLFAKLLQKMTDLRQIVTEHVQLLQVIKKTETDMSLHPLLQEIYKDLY

Mus musculus = assay: Antidiabetic activity in ICR mouse assessed as decrease in blood glucose AUC at 10 to 20 mg/kg, po administered 30 mins prior to glucose challenge measured 120 mins post dose by OGTT; assay type: functional, organism-based
Outline: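 Six-week-old male ICR mice fasted 16 h, n = 10 per group, dosed orally in 0.5% methylcellulose/20% PEG400 (10 or 20 mg/kg). Oral glucose load 2.5 g/kg by gavage 30 min later. Tail-vein glucose read at -30, 0, 30, 60, 90 and 120 min; AUC0-120 min computed and compared with vehicle.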

[4] = Oral bioavailability in Sprague-Dawley rat plasma at 10 mg/kg administered via gavage by LC/MS analysis; assay type: ADME, organism-based
Outline: (§2)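 Male SD rats (200 ± 20 g), acclimated 7 days, fasted overnight with water; n = 4 per route, 10 mg/kg by oral gavage or 1 mg/kg iv via tail vein. Plasma separated by centrifugation and stored at -80 ℃; drug measured by ESI triple-quadrupole LC-MS. Parameters from non-compartmental analysis, reported as mean ± SD. F = (AUCpo/Dosepo)/(AUCiv/Doseiv) × 100%.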

[5] = Cmax in Sprague-Dawley rat plasma at 1 mg/kg, iv by LC/MS analysis; assay type: ADME, organism-based; design: dose 1 mg/kg, route intravenous; outline: as §2
[6] = Cmax in Sprague-Dawley rat plasma at 10 mg/kg administered via oral gavage by LC/MS analysis; assay type: ADME, organism-based; design: dose 10 mg/kg, route oral; outline: as §2
[7] = AUC (0 to t) in Sprague-Dawley rat plasma at 1 mg/kg, iv by LC/MS analysis; assay type: ADME, organism-based; outline: as §2
[8] = AUC (0 to t) in Sprague-Dawley rat plasma at 10 mg/kg administered via oral gavage by LC/MS analysis; assay type: ADME, organism-based; outline: as §2
[9] = Half life in Sprague-Dawley rat plasma at 1 mg/kg, iv by LC/MS analysis; assay type: ADME, organism-based; outline: as §2
[10] = Half life in Sprague-Dawley rat plasma at 10 mg/kg administered via oral gavage by LC/MS analysis; assay type: ADME, organism-based; outline: as §2
[11] = Tmax in Sprague-Dawley rat plasma at 10 mg/kg administered via oral gavage by LC/MS analysis; assay type: ADME, organism-based; outline: as §2
[12] = Mean residence time (last) in Sprague-Dawley rat plasma at 1 mg/kg, iv by LC/MS analysis; assay type: ADME, organism-based; outline: as §2
[13] = Mean residence time (last) in Sprague-Dawley rat plasma at 10 mg/kg administered via oral gavage by LC/MS analysis; assay type: ADME, organism-based; outline: as §2
[14] = molecular target: Free fatty acid receptor 1 (Mus musculus) (UniProt Q76JU9); assay: Agonist activity at GPR40 in mouse MIN6 cells assessed as increase in 25 mM glucose-stimulated insulin secretion at 10 uM after 1 hr by ELISA; assay type: cell-based
Sequence of Free fatty acid receptor 1 (Mus musculus) (Q76JU9 whole entry): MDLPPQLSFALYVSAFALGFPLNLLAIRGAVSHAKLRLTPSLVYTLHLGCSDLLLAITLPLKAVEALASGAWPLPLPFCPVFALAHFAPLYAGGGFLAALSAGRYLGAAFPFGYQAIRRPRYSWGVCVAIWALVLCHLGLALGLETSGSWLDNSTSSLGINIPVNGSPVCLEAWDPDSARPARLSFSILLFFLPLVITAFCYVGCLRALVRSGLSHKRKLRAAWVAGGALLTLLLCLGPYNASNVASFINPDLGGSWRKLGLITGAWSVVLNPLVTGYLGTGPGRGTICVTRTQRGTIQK
Outline: (§3)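 MIN6 cells pre-incubated 2 h at 37 ℃ in KRBH buffer with 0.1% BSA, then stimulated 1 h at 37 ℃ with 2 mM or 25 mM glucose, alone or with test agents. Insulin secreted into supernatant quantified by ELISA; mean ± SD of four independent experiments, compared with DMSO.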

[15] = molecular target: Free fatty acid receptor 1 (Mus musculus) (UniProt Q76JU9); assay: Agonist activity at GPR40 in mouse MIN6 cells assessed as increase in 25 mM glucose-stimulated insulin secretion at 300 nM after 1 hr by ELISA; assay type: cell-based; outline: as §3
[16] = molecular target: Free fatty acid receptor 1 (Mus musculus) (UniProt Q76JU9); assay: Agonist activity at GPR40 in mouse MIN6 cells assessed as increase in 2 mM glucose-stimulated insulin secretion at 0.1 to 3 uM after 1 hr by ELISA; assay type: cell-based; outline: as §3
[17] = molecular target: T3, Free fatty acid receptor 1 (Homo sapiens, UniProt O14842); assay: Agonist activity at human GPR40 expressed in HEK293T cells transfected with 0.05 ug of GPR40 expression plasmid assessed as increase in intracellular Ca2+ flux by Fluo 4-AM dye based assay; assay type: functional, cell-based; conditions: HEK-293T
T3 sequence (O14842 whole entry): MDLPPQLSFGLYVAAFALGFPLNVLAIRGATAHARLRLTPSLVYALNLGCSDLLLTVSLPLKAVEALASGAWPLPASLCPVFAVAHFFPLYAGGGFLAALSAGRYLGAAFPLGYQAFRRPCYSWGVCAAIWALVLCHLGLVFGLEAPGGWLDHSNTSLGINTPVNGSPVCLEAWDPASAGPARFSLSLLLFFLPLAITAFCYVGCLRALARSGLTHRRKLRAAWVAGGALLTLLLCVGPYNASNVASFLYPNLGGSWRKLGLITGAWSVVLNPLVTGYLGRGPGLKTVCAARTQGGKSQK
Outline: (§4)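 Plasmid titration: HEK293T cells transiently transfected with 5 μg or 0.05 μg hGPR40 expression plasmid, plated on poly-D-lysine and held 24 h. Loaded with Fluo 4-AM (3 μM) and probenecid (2.5 mM) in HBSS/0.1% BSA for 90 min, washed, equilibrated 10 min. Ca2+ response measured as change in 585/525 ratio after compound addition; mean ± SD of three experiments.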

[18] = molecular target: T3, Free fatty acid receptor 1; assay: Agonist activity at human GPR40 expressed in CHO cells assessed as increase in intracellular Ca2+ flux by Fluo 4-AM dye based assay relative to 3-(4-((2',6'-dimethylbiphenyl-3-yl)methoxy)phenyl)propanoic acid; assay type: functional, cell-based; outline: as §1
[19] = molecular target: T3, Free fatty acid receptor 1; assay: Agonist activity at human GPR40 expressed in HEK293T cells transfected with 5 ug of GPR40 expression plasmid assessed as increase in intracellular Ca2+ flux by Fluo 4-AM dye based assay; assay type: functional, cell-based; conditions: HEK-293T; outline: as §4
[20] = molecular target: T3, Free fatty acid receptor 1; assay: Agonist activity at human GPR40 expressed in CHO cells assessed as increase in intracellular Ca2+ flux by Fluo 4-AM dye based assay; assay type: functional, cell-based

Activity [1]: Not Active | EC50 [2]: > 10 µM | EC50 [3]: > 10 µM | bioavailability [4]: 13.3% | Cmax [5]: 2180 ng/mL | Cmax [6]: 834 ng/mL | AUC(0-t) [7]: 3320 ng·h/mL | AUC(0-t) [8]: 4420 ng·h/mL | half-life [9]: 228 min | half-life [10]: 234 min | Tmax [11]: 1 h | MRT last [12]: 3.2 h | MRT last [13]: 5 h | Activity [14]: Active | Activity [15]: Active | Activity [16]: inactive | Activity [17]: Active | Emax [18]: 244% | Activity [19]: Active | EC50 [20]: 81 nM
SMILES: CC#C[C@@H](CC(=O)O)c1ccc(OCc2cccc(-c3c(C)cc(OCCCS(C)(=O)=O)cc3C)c2)s1
Activity (Mus musculus): Active

Reference: ChEMBL document CHEMBL4007473, “Discovery of Potent and Orally Bioavailable GPR40 Full Agonists Bearing Thiophen-2-ylpropanoic Acid Scaffold” (J Med Chem, 2017)
